Among the data in ChEMBL document CHEMBL1134346, “Labeling and evaluation of N-[11C]methylated quinoline-2-carboxamides as potential radioligands for visualization of peripheral benzodiazepine receptors” (J Med Chem, 2001) are I.D./g values, retold here.

Each structure is given as a SMILES string.

For data set [1], the target named is Translocator protein (Rattus norvegicus) (UniProt P16257). Description: Tissue (heart) concentration of radioactivity at 30 min post-injection into Albino male CD rats after pretreatment with cold PK 11195. In kind it is functional. Put shortly: (§1)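 Separate groups of five rats received tail-vein PK 11195 (1.4-1.6 mg; 5 mg/kg) in 30 µL DMSO:EtOH 1:1, or vehicle alone, immediately before iv radioligand (90-170 µCi in saline, 0.9-1 Ci/µmol). Rats were decapitated at 30 min and tissues gamma-counted; values are %I.D./g.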

Data set [2] is filed under the species Rattus norvegicus. Description: Tissue (blood) concentration of radioactivity at 30 min post-injection into Albino male CD rats with vehicle. Conditions: in vivo, 0.5 h. The class given is ADME, organism-based. Put shortly:
as §1

The species named for data set [3] is Rattus norvegicus. The data set is described as follows: Tissue (intestine) distribution in Albino male CD rats after 5 minutes expressed as percent of injected dose per gram of organ. The conditions noted are these: in vivo. In kind it is ADME, organism-based. Put shortly:
(§2)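 Radioligand given in saline into tail vein of male albino CD rats (225-250 g); 100-200 µCi per animal, 1-2 Ci/µmol at injection depending on radioligand. Three rats per time point were decapitated under light ether anaesthesia. Blood, plasma, brain regions and washed organs were weighed and gamma-counted. Uptake is %I.D./g tissue, mean ± SD.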

Data set [4] is filed under the species Rattus norvegicus. Description: Tissue (muscle) concentration of radioactivity at 30 min post-injection into Albino male CD rats with vehicle. The conditions noted are these: in vivo, 0.5 h. In kind it is ADME, organism-based. Put shortly: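 Blocking study in male albino CD rats, five per group. Immediately before the 11C radioligand (in saline, i.v. tail vein), rats received 30 µL tail-vein PK 11195 (5 mg/kg; 1.4-1.6 mg) in DMSO:EtOH 1:1, or vehicle. Rats were decapitated at 30 min. Tissues were dissected, washed, gamma-counted and weighed as in the biodistribution study. Results are %I.D./g.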

The species entered for data set [5] is Rattus norvegicus. Description: Tissue (cerebellum) distribution in Albino male CD rats after 15 minutes expressed as percent of injected dose per gram of organ. The class given is ADME, organism-based. The conditions noted are these: in vivo, 0.25 h. Put shortly:
as §2

For data set [6], the species on record is Rattus norvegicus. Description: Tissue (muscle) distribution in Albino male CD rats after 15 minutes expressed as percent of injected dose per gram of organ. The class given is ADME, organism-based. Conditions: in vivo, 0.25 h. Put shortly:
(§3)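 Male albino CD rats (225-250 g) received the 11C-labelled radioligand in saline by tail-vein injection. Three rats per time point were decapitated under light ether anaesthesia at 5, 15, 30, 60 or 90 min. Blood was collected heparinized and plasma separated by centrifugation. The pituitary was dissected from the brain. Lung, liver (three-lobe pieces) and right deltoid muscle were sampled, washed in cold saline, gamma-counted and weighed. Results are %I.D./g.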

For data set [7], the species on record is Rattus norvegicus. Description: Tissue (liver) distribution in Albino male CD rats after 15 minutes expressed as percent of injected dose per gram of organ. The class given is ADME, organism-based. Conditions: in vivo, 0.25 h. In outline:
as §2

For data set [8], the species on record is Rattus norvegicus. The data set is described as follows: Tissue (heart) distribution in Albino male CD rats after 30 minutes expressed as percent of injected dose per gram of organ. In kind it is ADME, organism-based. Conditions: in vivo, 0.5 h. Put shortly: as §2
The species entered for data set [9] is Rattus norvegicus. Description: Tissue (cortex) distribution in Albino male CD rats after 5 minutes expressed as percent of injected dose per gram of organ. In kind it is ADME, organism-based. The conditions noted are these: in vivo. In outline: as §2
Data set [10] is filed under the species Rattus norvegicus. The data set is described as follows: Tissue (lung) distribution in Albino male CD rats after 30 minutes expressed as percent of injected dose per gram of organ. The class given is ADME, organism-based. The conditions noted are these: in vivo, 0.5 h. In outline: as §3
The species entered for data set [11] is Rattus norvegicus. The data set is described as follows: Tissue (Muscle) distribution in Albino male CD rats after 15 minutes expressed as percent of injected dose per gram of organ. The class given is ADME, organism-based. The conditions noted are these: in vivo, 0.25 h. In outline: as §2
The species entered for data set [12] is Rattus norvegicus. Description: Tissue (blood) concentration of radioactivity at 30 min post-injection into Albino male CD rats with vehicle. In kind it is ADME, organism-based. The conditions noted are these: in vivo, 0.5 h. In outline:
as §1

Sequence of Translocator protein (Rattus norvegicus) (P16257 whole entry, looked up): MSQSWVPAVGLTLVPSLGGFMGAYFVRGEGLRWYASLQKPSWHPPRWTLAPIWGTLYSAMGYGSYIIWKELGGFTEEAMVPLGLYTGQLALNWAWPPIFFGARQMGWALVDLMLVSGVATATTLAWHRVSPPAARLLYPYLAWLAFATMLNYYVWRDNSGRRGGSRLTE

For `CCC(C)N(C)C(=O)c1nc2ccccc2c(-c2ccccc2)c1C` (stereo not given), the I.D./g is below 0.13% in [1]; 0.03% in the data set filed under Rattus norvegicus [2]; 0.25% in the data set listed under Rattus norvegicus [3]; 0.09% in the data set filed under Rattus norvegicus [4]; 0.08% in the data set filed under Rattus norvegicus [5]; 0.14% in the data set listed under Rattus norvegicus [6]. Also, the I.D./g came out at 0.5% in the data set listed under Rattus norvegicus [7], 1.21% in the data set filed under Rattus norvegicus [8], 0.12% in the data set listed under Rattus norvegicus [9] and 2.34% in the data set listed under Rattus norvegicus [10].

Take `CCC(C)N(C)C(=O)c1nc2ccccc2c(-c2ccccc2F)c1C` (stereo not given): the I.D./g in data set [1] was below 0.11%; in the data set listed under Rattus norvegicus [2], 0.04%; in the data set filed under Rattus norvegicus [3], 0.18%; in the data set filed under Rattus norvegicus [4] it was 0.05%; in the data set listed under Rattus norvegicus [5], 0.11%; in the data set filed under Rattus norvegicus [6] it was 0.13%. Moreover, the I.D./g in the data set filed under Rattus norvegicus [7] amounted to 0.69%; in the data set filed under Rattus norvegicus [8], 0.73%; in the data set filed under Rattus norvegicus [9] it was 0.1%; in the data set filed under Rattus norvegicus [10] it was 2.09%.

Regarding `Cc1c(C(=O)N(C)Cc2ccccc2)nc2ccccc2c1-c1ccccc1`, the I.D./g in [1] was below 0.04%; in the data set filed under Rattus norvegicus [11] it was 0.25%; in the data set listed under Rattus norvegicus [3], 0.3%; in the data set listed under Rattus norvegicus [4], 0.03%; in the data set filed under Rattus norvegicus [5], 0.2%; in the data set listed under Rattus norvegicus [7] it was 0.59%. For the same molecule, the I.D./g in the data set filed under Rattus norvegicus [8] stood at 2.58%; in the data set filed under Rattus norvegicus [9], 0.25%; in the data set filed under Rattus norvegicus [12], 0.01%; in the data set listed under Rattus norvegicus [10] it was 2%.
